Calls of active or inactive are those of the source.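 How the source made its calls: active means compounds whose fitted caspase activation midpoint falls no more than tenfold above the top tested dose; inconclusive means flat fit with activity between 30 and 70 percent, or failed fit; inactive means the rest.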
The compounds below were run on MEF Flag-A1-IRES-BIM, caspase-Glo luminescence, 3 h (assay: Caspase-Glo signal, Flag-A1-IRES-BIM MEF cells – cell-based, alternate construct, luminescence, A1 (Bcl2A1) inhibitor project, dose response (AID 449757)).
In short: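 Test system: Flag-A1-IRES-BIM-primed MEF cells. Technique: luminescent caspase activity measurement with CaspaseGlo reagent. Dosing: 100 nL compound added per well by pin transfer. Times: 3-h compound at 37 °C, 30-min cooling, 1-h reagent at RT. Buffer or medium: RPMI-1640 growth medium with 10% FBS.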
Work on CCOc1cc(/C=C\[N+](=O)[O-])ccc1OCC(=O)Nc1ccccc1C yielded an AC50 of 6.53 µM.
Compound CCCCNC(=O)c1ccc(Cn2c(=S)[nH]c3c([nH]c4ccc(OC)cc43)c2=O)cc1 has an AC50 of 4.77 µM.
With Cc1ccc(Sc2c([N+](=O)[O-])c(=O)n(C)c3ccccc23)cc1 the AC50 was > 35 µM (inactive).
For COc1ccc(-c2ccc3c(c2)S(=O)(=O)c2cccc(C(=O)NC[C@@H]4CCCO4)c2C3=O)cc1OC, the AC50 was > 35 µM (inactive).
With O=C(NCc1ccccc1Cl)c1cccc2c1C(=O)c1ccc(-c3ccc(OC(F)(F)F)cc3)cc1S2(=O)=O the AC50 was > 35 µM (inactive).
With CC1=CC(=O)C(C(C)C)=C/C1=N/OS(=O)(=O)c1ccccc1 the AC50 was 6.53 µM.
In the case of Cc1ccc(S(=O)(=O)c2nnn3c2nc(Nc2cccc(C)c2)c2ccccc23)cc1, the AC50 is reported as > 35 µM (inactive).
With COc1cc2ncnc(NCc3ccc(F)cc3)c2cc1OC the AC50 was > 35 µM (inactive).
For CN1C2CCC1/C(=C/c1ccccn1)C(=O)/C2=C\c1ccccn1, the AC50 was > 35 µM (inactive).
In the case of Cc1cc(C)cc(Cn2ncc(Cl)c(Cl)c2=O)c1, the AC50 is reported as > 35 µM (inactive).
With Cn1c(=NC(=O)CCl)sc2ccccc21 the AC50 was > 35 µM (inactive).
With CC(=O)[C@]1(O)Cc2c(O)c3c(c(O)c2[C@@H](O[C@H]2C[C@H](N)[C@H](O)[C@H](C)O2)C1)C(=O)c1ccccc1C3=O the AC50 was > 35 µM (inactive).
O=C(NC1CCCC1)c1cccc2c1C(=O)c1ccc(/C=C/c3ccccc3)cc1S2(=O)=O showed an AC50 of 7.48 µM.
Compound COc1cc(NC(=O)c2ccc(C)cc2C)ccc1NC(=O)c1cc2ccccc2o1 has an AC50 of 32.3 µM.
Compound O=[N+]([O-])/C=C/c1cn(Cc2ccc(Cl)cc2)c2ccccc12 has an AC50 of 15.9 µM.
CCC1CCCCN1S(=O)(=O)c1ccc(NC(=O)c2nc(S(C)(=O)=O)ncc2Cl)cc1 (centres undefined) was tested, and the AC50 was 3.73 µM.
For CC1=NNC(=O)/C1=C\c1cn(-c2ccccc2)nc1-c1ccccc1, the AC50 was 10.4 µM.
Cc1[nH]nc2nc(SCC(=O)NCCC3=CCCCC3)n(-c3ccc(Br)cc3)c(=N)c12 was tested, and the AC50 was 17.1 µM.
O=C1/C(=C\c2c(NCCOCCO)nc3ccccn3c2=O)SC(=S)N1Cc1ccco1 was tested, and the AC50 was > 35 µM (inactive).
CN(C)C/C=C(\c1ccc(Br)cc1)c1cccnc1 was tested, and the AC50 was > 35 µM (inactive).
For CC1CCc2c(sc3nc(C(C)(C)C)nc(N4CCN(C(=O)CCl)CC4)c23)C1 (centres undefined), the AC50 was 10.2 µM.
CC(C)(C)[C@H](N)C(=O)N[C@H]1CCC2C3CC=C4C[C@@H](O)CC[C@]4(C)C3CC[C@@]21C (some centres undefined) was tested, and the AC50 was > 35 µM (inactive).
For COc1ccc(-c2ccc3c(c2)S(=O)(=O)c2cccc(C(=O)NCCOc4ccccc4)c2C3=O)cc1OC, the AC50 was > 35 µM (inactive).
COc1cc(/C=C(/C#N)c2nc3ccccc3[nH]2)ccc1OCC(=O)Nc1ccccc1C gave an AC50 of 6.32 µM.
For CC(C)(C)C1CCc2onc(C(=O)Nc3cccc(O)c3)c2C1 (centres undefined), the AC50 was > 35 µM (inactive).
Work on CCOc1cc(C(=O)CSc2nnc(CNc3ccc(Cl)cc3)o2)ccc1NC(=O)CC yielded an AC50 of 15.3 µM.
With O=C(NCCc1ccccc1)C(c1cccs1)N(C(=O)CCl)c1ccc(Cl)cc1 (centres undefined) the AC50 was 13.3 µM.
Cc1ccc(N(Cc2cc(=O)[nH]c3ccccc23)C(=O)CCl)cc1 was tested, and the AC50 was > 35 µM (inactive).
CCOC(=O)/C(=C\c1ccc(OC(F)F)cc1)C1=Nn2c(nnc2-c2ccc(Cl)cc2)SC1 was tested, and the AC50 was 4.71 µM.
For O=C(Nc1ccc2oc(-c3ccccc3)nc2c1)c1ccccc1F, the AC50 was > 35 µM (inactive).
For N#Cc1cccnc1N1CCN(C(=O)c2cccc3c2C(=O)c2ccc(-c4ccc(Cl)c(C(F)(F)F)c4)cc2S3(=O)=O)CC1, the AC50 was > 35 µM (inactive).
In the case of C=C1CCc2c([nH]c3ccc(OCC(C)C)cc23)C1=O, the AC50 is reported as 8.5 µM.
With O=[N+]([O-])/C=C/c1ccc2c(ccn2Cc2ccccc2)c1 the AC50 was 13.4 µM.
CCOc1ccc(OCC(=O)N(CCC2=CCCCC2)c2c(N)n(Cc3ccccc3)c(=O)[nH]c2=O)cc1 gave an AC50 of 20.9 µM.
Work on O=C(Nc1ccc(Cl)cc1Cl)c1cccc(N2C(=O)C=CC2=O)c1 yielded an AC50 of 19.1 µM.
With CC(=O)Nc1ccc(NC(=O)C(=O)NCC(c2ccco2)N2CCc3ccccc32)cc1 (centres undefined) the AC50 was 28.9 µM.
Work on Cc1cccc(C)c1NC(=O)CSc1nc(C)c(CC(=O)c2ccc(Br)cc2)c(C)c1C#N yielded an AC50 of 28.8 µM.
In the case of O=C(N=Nc1c(O)[nH]c2ccc([N+](=O)[O-])cc12)c1cc(-c2ccccc2Cl)nc2ccccc12, the AC50 is reported as > 35 µM (inactive).
CCOC(=O)COc1ccccc1/C=C\[N+](=O)[O-] showed an AC50 of 10.5 µM.
For CC1(C)C[C@H](O)[C@]2(CO)[C@H](O)C[C@]3(C)C(=CCC4[C@@]5(C)CC[C@H](O)C(C)(C)C5CC[C@]43C)[C@@H]2C1 (some centres undefined), the AC50 was > 35 µM (inactive).
CCOc1ccc(NC(=S)NC(=O)/C=C/c2ccc(C)cc2)c([N+](=O)[O-])c1 gave an AC50 of 21 µM.
In the case of CC(C)c1cccc(-c2ccc3c(c2)S(=O)(=O)c2cccc(C(=O)NC4CCCC4)c2C3=O)c1, the AC50 is reported as > 35 µM (inactive).
Cc1cc(C)cc(NC(=O)/C(C#N)=C/c2cn(CC(=O)NCc3ccco3)c3ccccc23)c1 gave an AC50 of 8.5 µM.
Cc1ccc(C2(c3ccc(C)cc3)CC2C(=O)Nc2ccc([N+](=O)[O-])cc2O)cc1 (centres undefined) was tested, and the AC50 was > 35 µM (inactive).
